# Source: ChEMBL document CHEMBL4017520, “Discovery, Structure-Activity Relationship, and Antiparkinsonian Effect of a Potent and Brain-Penetrant Chemical Series of Positive Allosteric Modulators of Metabotropic Glutamate Receptor 4” (J Med Chem, 2017)
# The source made the active and inactive calls. The rule behind the calls is not given here.
# Tests used:
# [1] = AUC (0 to infinity) in C57BL/6 mouse at 2 mg/kg, iv administered as single dose by LC-MS/MS analysis; type: ADME, organism-based; design: dose 2 mg/kg, time infinity, route intravenous; details: in vivo
# [2] = Ratio of fraction unbound in Sprague-Dawley rat brain at 30 mg/kg, ip after 30 mins to EC50 for rat mGlu4 receptor expressed in HEK293 cells
# [3] = Ratio of drug level in Sprague-Dawley rat brain to plasma at 10 mg/kg, po after 30 mins post dose administered as single dose by LC-MS/MS analysis; type: ADME, organism-based; details: read-out: BPR
# Method in brief: (§1)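 Single dose ip (10 or 30 mg/kg, rat) or oral (10 mg/kg, rat or mouse); plasma Cmax, Tmax, half-life, AUC0−inf derived; brain concentration and brain/plasma ratio at 30 min postdose. Mean of 3 rats or 2 mice.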
# Mus musculus = assay: Volume of distribution in C57BL/6 mouse at 2 mg/kg, iv administered as single dose by LC-MS/MS analysis; type: ADME, organism-based; details: in vivo
# Method in brief: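 Single intravenous dose: rats 1 mg/kg, mice 2 mg/kg. Plasma concentration–time data yielded Cmax, t1/2, AUC0−∞, plasma clearance and volume of distribution. Values are mean ±SEM of 3 animals.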
# [4] = biological target: Metabotropic glutamate receptor 4 (Homo sapiens, UniProt Q14833); assay: Positive allosteric modulation of recombinant human mGlu4 receptor expressed in HEK293 cells co-expressing chimeric G protein assessed as increase in EC20 glutamate-induced […]; type: functional, cell-based
# [5] = Half life in Sprague-Dawley rat plasma at 10 mg/kg, po administered as single dose by LC-MS/MS analysis; type: ADME, organism-based; method in brief: as §1
# [6] = Ratio of drug uptake in Sprague-Dawley rat brain at 10 mg/kg, ip to EC50 for rat mGlu4 receptor expressed in HEK293 cells
# Method in brief: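 Rats received a single ip or oral dose. Brain concentration was measured 30 min postdose, mean of 3 rats, and divided by the EC50 measured in cell lines overexpressing rat mGluR4.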
# Brain = assay: Fraction unbound in Sprague-Dawley rat brain at 30 mg/kg, ip after 120 mins; type: ADME, organism-based; details: in vivo, 2 h
# [7] = Protein binding in Sprague-Dawley rat brain at 10 uM by rapid equilibrium dialysis; type: ADME, tissue-based; details: read-out: PB (converted)
# [8] = Ratio of drug level in C57BL/6 mouse brain to plasma at 2 mg/kg, iv administered as single dose measured after 30 mins by LC-MS/MS analysis; type: ADME, organism-based; details: read-out: BPR
# Method in brief: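 Single iv dose, 1 mg/kg in rat or 2 mg/kg in mouse; plasma PK parameters derived; brain/plasma ratio taken at 1 h postdose (rat) or 30 min postdose (mouse). Mean of 3 rats; 2 mice for mouse Cmax and brain/plasma.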
# [9] = Ratio of fraction unbound in Sprague-Dawley rat brain at 30 mg/kg, ip after 60 mins to EC50 for rat mGlu4 receptor expressed in HEK293 cells
# Rattus norvegicus = assay: Toxicity in 6-OHDA induced parkinsonian motor deficit Sprague-Dawley rat model assessed as induction of dyskinesia at 30 mg/kg, ip; type: organism-based; details: in vivo
# [10] = Ratio of fraction unbound in Sprague-Dawley rat brain at 30 mg/kg, ip after 240 mins to EC50 for rat mGlu4 receptor expressed in HEK293 cells
# [11] = Tmax in C57BL/6 mouse plasma at 10 mg/kg, po administered as single dose by LC-MS/MS analysis; type: ADME, organism-based
# Method in brief: (§2)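 Single-dose plasma PK after ip (10 or 30 mg/kg) or oral (10 mg/kg) dosing in rats, and oral 10 mg/kg dosing in mice. […] Values are mean ±SEM of 3 rats or 2 mice.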
# [12] = Tmax in Sprague-Dawley rat plasma at 10 mg/kg, ip administered as single dose by LC-MS/MS analysis; type: ADME, organism-based; method in brief: as §2
# [13] = Cmax in Sprague-Dawley rat plasma at 30 mg/kg, ip administered as single dose by LC-MS/MS analysis; type: ADME, organism-based; design: dose 30 mg/kg, route intraperitoneal
# Method in brief: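 Rats dosed ip at 10 or 30 mg/kg. Plasma Cmax, Tmax, half-life and AUC0–inf were determined. Brain concentration was measured 30 min postdose, and brain/plasma ratio was taken at 30 min. Values are the mean (±SEM) of 3 rats.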
# [14] = biological target: Metabotropic glutamate receptor 4 (Rattus norvegicus, UniProt P31423); assay: Positive allosteric modulation of rat mGlu4 receptor expressed in HEK293 cells co-expressing Gi/Gq assessed as increase in glutamate-induced calcium flux preincubated for 10 mins followed by glutamate addition measured for 3 mins by Fluo4-AM dye based fluorescence assay; type: functional, cell-based
# [15] = biological target: Metabotropic glutamate receptor 7 (Homo sapiens) (UniProt Q14831); assay: Activity at human mGlu7 receptor expressed in HEK293 cells co-expressing Gi/Gq assessed as effect on LAP4-induced intracellular calcium level up to 10 uM after 10 mins by Fluo4-AM dye based fluorescence assay; type: functional, cell-based
# Method in brief: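 Human mGluR7 in transfected HEK293 cells loaded with Fluo4-AM. Compound was added for 10 min, followed by L-AP4 at EC20 or EC80 in place of glutamate, and calcium fluorescence was recorded for 3 min. Results are from at least two or three independent experiments.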
# [16] = biological target: Metabotropic glutamate receptor 2 (Homo sapiens) (UniProt Q14416); assay: Activity at human mGlu2 receptor expressed in HEK293 cells co-expressing Gi/Gq assessed as effect on intracellular calcium level up to 10 uM after 10 mins by Fluo4-AM dye based fluorescence assay; type: functional, cell-based
# Method in brief: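 HEK-293 cells transiently expressing the human mGluR with a promiscuous or chimeric G protein were serum-starved 3 h and loaded 1.5 h with 1 μM Fluo4-AM. Compound alone was added in assay buffer, and calcium fluorescence (ex 485/em 525) was recorded for 10 min as agonist readout.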
# [17] = biological target: Adenosine receptor A2a (Homo sapiens) (UniProt P29274); assay: Agonist activity at A2A receptor (unknown origin) at 10 uM
# [18] = biological target: D(1A) dopamine receptor (Homo sapiens) (UniProt P21728); assay: Agonist activity at D1 receptor (unknown origin) at 10 uM
# [19] = biological target: D(2) dopamine receptor (Homo sapiens) (UniProt P14416); assay: Agonist activity at D2L receptor (unknown origin) at 10 uM
# [20] = biological target: Metabotropic glutamate receptor 4 (Rattus norvegicus) (UniProt P31423); assay: Positive allosteric modulation of rat mGlu4 receptor expressed in HEK293 cells co-expressing Gi/Gq assessed as increase in glutamate-induced calcium flux preincubated for 10 mins followed by glutamate addition measured for 3 mins by Fluo4-AM dye based fluorescence assay relative to control; type: functional, cell-based
# [21] = biological target: Metabotropic glutamate receptor 5 (Homo sapiens) (UniProt P41594); assay: Activity at human mGlu5 receptor expressed in HEK293 cells co-expressing Gi/Gq assessed as effect on EC20/EC80 glutamate-induced intracellular calcium level up to 10 uM preincubated for 10 mins followed by glutamate addition measured for 3 mins by Fluo4-AM dye based fluorescence assay; type: functional, cell-based
# Method in brief: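 HEK-293 cells were electroporated with the human mGluR plus a promiscuous or chimeric G protein and cultured 24 h, then serum-starved 3 h. Cells were loaded 1.5 h with 1 μM Fluo4-AM in HBSS/HEPES buffer with probenecid and 0.1% BSA. Compound was added for 10 min, then glutamate at EC20 (PAM) or EC80 (NAM), and fluorescence (ex 485/em 525) was read for 3 min.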
# Chain of Metabotropic glutamate receptor 2 (Homo sapiens) (Q14416 19-872 limits assumed): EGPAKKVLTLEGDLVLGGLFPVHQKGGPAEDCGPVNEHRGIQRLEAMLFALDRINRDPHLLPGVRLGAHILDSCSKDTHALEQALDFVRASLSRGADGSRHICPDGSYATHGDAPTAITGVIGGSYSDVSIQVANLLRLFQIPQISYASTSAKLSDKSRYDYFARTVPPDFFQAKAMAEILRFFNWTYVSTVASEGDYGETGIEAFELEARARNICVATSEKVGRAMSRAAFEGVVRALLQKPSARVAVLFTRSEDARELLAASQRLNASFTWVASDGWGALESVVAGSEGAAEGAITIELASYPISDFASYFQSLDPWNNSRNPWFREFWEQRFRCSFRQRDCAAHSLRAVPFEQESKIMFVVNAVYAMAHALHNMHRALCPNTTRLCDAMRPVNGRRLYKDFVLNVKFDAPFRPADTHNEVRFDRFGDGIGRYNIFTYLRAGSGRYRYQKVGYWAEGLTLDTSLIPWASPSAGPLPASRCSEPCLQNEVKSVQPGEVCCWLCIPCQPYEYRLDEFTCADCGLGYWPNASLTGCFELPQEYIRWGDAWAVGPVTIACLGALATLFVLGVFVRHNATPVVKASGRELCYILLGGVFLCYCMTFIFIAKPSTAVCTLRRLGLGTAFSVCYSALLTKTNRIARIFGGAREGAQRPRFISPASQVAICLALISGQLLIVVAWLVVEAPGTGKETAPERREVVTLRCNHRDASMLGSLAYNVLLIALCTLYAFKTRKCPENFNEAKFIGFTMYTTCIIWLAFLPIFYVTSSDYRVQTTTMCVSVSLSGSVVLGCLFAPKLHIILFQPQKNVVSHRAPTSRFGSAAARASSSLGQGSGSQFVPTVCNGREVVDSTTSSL
# Chain of Metabotropic glutamate receptor 7 (Homo sapiens) (Q14831 whole entry): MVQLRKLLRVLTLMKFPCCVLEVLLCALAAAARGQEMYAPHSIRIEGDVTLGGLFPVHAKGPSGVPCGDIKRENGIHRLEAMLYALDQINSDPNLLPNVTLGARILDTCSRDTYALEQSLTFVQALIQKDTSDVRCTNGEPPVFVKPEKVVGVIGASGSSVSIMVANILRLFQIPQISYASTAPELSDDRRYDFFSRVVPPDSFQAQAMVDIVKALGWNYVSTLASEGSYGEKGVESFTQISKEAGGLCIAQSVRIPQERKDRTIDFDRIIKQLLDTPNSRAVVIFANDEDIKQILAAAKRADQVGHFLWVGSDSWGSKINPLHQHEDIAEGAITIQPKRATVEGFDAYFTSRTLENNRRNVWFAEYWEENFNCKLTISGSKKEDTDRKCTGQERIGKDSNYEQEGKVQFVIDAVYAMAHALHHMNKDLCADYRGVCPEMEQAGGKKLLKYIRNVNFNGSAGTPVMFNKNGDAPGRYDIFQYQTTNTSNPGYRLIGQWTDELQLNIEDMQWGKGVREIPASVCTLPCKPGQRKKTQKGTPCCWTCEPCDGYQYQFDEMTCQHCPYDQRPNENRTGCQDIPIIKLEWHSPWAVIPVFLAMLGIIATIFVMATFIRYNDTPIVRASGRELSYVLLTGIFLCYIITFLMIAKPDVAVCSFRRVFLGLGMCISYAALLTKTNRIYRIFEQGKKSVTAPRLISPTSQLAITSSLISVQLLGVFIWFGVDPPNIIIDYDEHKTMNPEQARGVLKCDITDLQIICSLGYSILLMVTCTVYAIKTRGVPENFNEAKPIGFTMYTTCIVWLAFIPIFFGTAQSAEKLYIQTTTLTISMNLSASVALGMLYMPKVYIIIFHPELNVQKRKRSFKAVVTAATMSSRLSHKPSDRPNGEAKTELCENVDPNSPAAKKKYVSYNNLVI
# Chain of Metabotropic glutamate receptor 4 (Homo sapiens, UniProt Q14833) (Q14833 whole entry): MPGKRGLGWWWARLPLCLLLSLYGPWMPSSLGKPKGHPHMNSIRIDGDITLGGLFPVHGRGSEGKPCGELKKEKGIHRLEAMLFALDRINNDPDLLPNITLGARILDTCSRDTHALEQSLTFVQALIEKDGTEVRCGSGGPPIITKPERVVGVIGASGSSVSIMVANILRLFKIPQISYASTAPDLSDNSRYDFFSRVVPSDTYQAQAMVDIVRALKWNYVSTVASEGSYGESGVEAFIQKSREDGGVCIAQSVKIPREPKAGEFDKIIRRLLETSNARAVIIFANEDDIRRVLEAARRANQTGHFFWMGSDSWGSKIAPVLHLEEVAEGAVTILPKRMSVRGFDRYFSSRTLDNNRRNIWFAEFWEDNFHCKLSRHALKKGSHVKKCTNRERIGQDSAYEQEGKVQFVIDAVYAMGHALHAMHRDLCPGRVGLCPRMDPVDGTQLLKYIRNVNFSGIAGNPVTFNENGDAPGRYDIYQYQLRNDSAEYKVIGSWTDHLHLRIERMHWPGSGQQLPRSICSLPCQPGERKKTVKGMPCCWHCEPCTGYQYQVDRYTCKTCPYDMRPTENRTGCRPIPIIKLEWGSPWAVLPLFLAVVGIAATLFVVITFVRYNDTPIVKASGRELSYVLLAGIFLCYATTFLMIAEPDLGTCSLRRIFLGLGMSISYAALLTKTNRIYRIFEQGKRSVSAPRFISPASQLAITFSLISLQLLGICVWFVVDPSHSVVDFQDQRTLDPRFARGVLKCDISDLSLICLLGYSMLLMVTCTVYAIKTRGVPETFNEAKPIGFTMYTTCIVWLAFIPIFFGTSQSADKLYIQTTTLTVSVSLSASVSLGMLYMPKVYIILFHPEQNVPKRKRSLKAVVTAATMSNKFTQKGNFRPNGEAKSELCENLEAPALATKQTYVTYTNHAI
# Chain of Metabotropic glutamate receptor 4 (Rattus norvegicus) (P31423 whole entry): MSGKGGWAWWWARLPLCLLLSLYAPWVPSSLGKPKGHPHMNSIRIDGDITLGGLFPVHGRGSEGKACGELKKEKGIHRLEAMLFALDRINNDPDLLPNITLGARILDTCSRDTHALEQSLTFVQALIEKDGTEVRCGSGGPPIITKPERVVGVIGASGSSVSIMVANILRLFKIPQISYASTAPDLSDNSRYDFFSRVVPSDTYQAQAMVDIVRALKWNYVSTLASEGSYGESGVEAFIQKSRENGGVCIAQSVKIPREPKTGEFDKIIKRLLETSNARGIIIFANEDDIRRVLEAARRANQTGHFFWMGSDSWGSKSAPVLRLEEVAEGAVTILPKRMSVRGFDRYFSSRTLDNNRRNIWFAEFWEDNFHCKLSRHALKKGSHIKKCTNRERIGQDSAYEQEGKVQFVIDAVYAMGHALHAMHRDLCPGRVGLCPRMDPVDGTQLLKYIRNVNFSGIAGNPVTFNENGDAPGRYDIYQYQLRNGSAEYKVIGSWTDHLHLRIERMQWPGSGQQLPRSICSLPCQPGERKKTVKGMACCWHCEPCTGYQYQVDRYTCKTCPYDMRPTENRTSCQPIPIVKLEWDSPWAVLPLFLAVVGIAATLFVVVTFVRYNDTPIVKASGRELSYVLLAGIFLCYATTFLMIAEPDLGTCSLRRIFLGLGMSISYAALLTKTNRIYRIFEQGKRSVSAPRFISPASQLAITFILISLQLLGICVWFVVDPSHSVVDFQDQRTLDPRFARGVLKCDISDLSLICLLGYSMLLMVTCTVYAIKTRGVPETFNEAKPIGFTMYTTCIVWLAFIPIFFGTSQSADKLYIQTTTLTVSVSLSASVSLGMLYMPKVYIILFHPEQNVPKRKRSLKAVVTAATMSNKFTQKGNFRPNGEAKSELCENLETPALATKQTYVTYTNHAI
# Chain of Metabotropic glutamate receptor 4 (Rattus norvegicus, UniProt P31423) (P31423 whole entry): as above
# Chain of Adenosine receptor A2a (Homo sapiens) (P29274 whole entry): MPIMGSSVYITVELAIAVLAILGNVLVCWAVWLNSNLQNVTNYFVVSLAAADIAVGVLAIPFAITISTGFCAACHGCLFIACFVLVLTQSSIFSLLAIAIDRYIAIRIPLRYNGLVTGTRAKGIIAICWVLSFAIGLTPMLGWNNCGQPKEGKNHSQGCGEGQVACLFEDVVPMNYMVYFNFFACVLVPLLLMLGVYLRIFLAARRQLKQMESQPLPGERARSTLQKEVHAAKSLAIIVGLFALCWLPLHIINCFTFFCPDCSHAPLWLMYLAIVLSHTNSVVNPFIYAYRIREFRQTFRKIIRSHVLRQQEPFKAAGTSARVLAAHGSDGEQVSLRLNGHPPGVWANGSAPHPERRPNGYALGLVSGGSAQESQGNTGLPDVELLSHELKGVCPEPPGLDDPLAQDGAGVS
# Chain of D(2) dopamine receptor (Homo sapiens) (P14416 whole entry): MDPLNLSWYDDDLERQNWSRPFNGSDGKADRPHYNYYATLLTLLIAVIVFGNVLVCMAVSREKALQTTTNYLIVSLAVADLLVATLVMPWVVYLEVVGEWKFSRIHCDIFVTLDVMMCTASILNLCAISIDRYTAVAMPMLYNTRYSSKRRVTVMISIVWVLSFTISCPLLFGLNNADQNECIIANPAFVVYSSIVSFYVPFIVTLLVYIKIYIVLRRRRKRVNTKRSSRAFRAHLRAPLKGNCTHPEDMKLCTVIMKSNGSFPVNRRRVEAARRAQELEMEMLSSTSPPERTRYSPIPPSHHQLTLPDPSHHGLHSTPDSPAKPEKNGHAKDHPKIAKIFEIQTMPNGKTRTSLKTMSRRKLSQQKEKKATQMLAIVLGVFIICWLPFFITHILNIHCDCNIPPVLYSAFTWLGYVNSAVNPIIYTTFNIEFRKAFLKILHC
# Chain of D(1A) dopamine receptor (Homo sapiens) (P21728 whole entry): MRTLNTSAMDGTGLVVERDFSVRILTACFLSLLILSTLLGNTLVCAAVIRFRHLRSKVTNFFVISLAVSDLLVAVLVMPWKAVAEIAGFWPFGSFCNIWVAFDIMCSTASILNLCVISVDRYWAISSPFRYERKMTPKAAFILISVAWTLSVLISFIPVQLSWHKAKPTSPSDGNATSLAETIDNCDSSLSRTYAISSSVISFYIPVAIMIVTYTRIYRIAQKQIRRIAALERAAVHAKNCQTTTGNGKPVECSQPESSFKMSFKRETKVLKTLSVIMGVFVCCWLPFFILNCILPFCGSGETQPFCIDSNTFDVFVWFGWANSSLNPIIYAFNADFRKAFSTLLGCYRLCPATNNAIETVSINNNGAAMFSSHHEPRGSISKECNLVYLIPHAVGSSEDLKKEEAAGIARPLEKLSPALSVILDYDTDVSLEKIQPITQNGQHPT
smiles,measurement,setting,value
O/N=c1\cc(-c2cc3cccn3cn2)oc2ccc(OCCN3CCOCC3)cc12 [listing 1 of 2 here],AUC(0-inf),[1],269 ng·h/mL
same,Ratio,[2],14.5
same,Kp at 0.5 h,[3],2.3
same,Vd,Mus musculus,6 L/kg
same,EC50,[4],70 nM
same,half-life,[5],438 min
same,Ratio,[6],3.6
same,Drug uptake(free),Brain,13 ng/g
same,fraction unbound at 10 µM,[7],0.0076
same,Kp at 0.5 h,[8],3.6
same,Ratio,[9],7.6
same,Activity,Rattus norvegicus,Non-Toxic
same,Ratio,[10],0.2
same,Tmax,[11],30 min
same,Tmax,[12],15 min
same,Cmax,[13],9320 ng/mL
same,EC50,[14],27 nM
O/N=c1\cc(-c2cc3cccn3cn2)oc2ccc(OCCN3CCOCC3)cc12 [listing 2 of 2 here],Activity,[15],inactive
same,Activity,[16],inactive
same,Activity,[17],inactive
same,Activity,[18],inactive
same,Activity,[19],inactive
same,Emax,[20],75%
same,Activity,[21],inactive
